1 compound from ChEMBL document CHEMBL1914395, “Design, synthesis, and biological evaluation of callophycin A and analogues as potential chemopreventive and anticancer agents” (Bioorg Med Chem, 2011) can be followed below.

As a reminder, the IC50 is the concentration needed to halve the response being measured. One may read the inhibition as the share of the control response that was lost under treatment.

The subject of test [1] is MCF7. The test is described as follows: Antiproliferative activity against human MCF7 cells after 72 hrs by SRB assay. The conditions noted are these: MCF7, 72 h. Format: functional, cell-based. The gist of the method:
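MCF7 cells, 1 × 10^4 per well, plated directly onto compounds and incubated 72 h at 37°C, 5% CO2. Fixed with 10% TCA, stained with 0.4% SRB in 1% acetic acid. Bound dye dissolved in 10 mM Tris pH 10.0, absorbance read at 515 nm. Survival expressed relative to DMSO-treated controls.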
Background: Sulforhodamine B stains cellular protein and so reports cell mass.

In test [2] the target is T1, Aromatase (Homo sapiens, UniProt P11511).
T1 sequence (P11511 whole entry): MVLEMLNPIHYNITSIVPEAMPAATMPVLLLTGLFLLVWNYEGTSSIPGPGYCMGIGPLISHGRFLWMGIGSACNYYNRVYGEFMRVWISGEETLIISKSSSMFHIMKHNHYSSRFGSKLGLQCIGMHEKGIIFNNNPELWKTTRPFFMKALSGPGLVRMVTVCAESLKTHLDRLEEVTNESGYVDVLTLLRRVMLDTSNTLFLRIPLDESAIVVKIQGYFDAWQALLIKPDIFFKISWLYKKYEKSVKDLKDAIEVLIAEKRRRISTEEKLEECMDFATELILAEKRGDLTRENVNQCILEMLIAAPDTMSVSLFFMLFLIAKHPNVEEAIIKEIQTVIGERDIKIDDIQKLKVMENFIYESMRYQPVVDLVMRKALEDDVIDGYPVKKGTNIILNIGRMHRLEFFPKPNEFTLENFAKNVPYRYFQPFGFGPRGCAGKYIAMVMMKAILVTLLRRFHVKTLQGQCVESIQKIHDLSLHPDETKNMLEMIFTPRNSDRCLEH
The test is described as follows: Inhibition of aromatase at 50 uM after 10 mins preincubation by plate reader relative to control. The gist of the method:
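CYP19 enzyme. Compound pre-incubated 10 min with an NADPH-regenerating system (NADP+, glucose 6-phosphate, G6PDH, MgCl2, albumin) in 50 mM potassium phosphate pH 7.4. Enzyme and 0.4 μM dibenzylfluorescein substrate then added, 30 min at 37 °C. Quenched with 2 N NaOH and incubated a further 2 h at 37 °C. Fluorescence read at ex 485/em 530 nm. Compound tested at 50 μM.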

The target in test [3] is NAD(P)H dehydrogenase [quinone] 1 (Mus musculus) (UniProt Q64669). Description: Induction of quinone reductase 1 activity in mouse Hepa-1c1c7 cells assessed as cell survival at 50 uM by MTT assay relative to control. Format: cell-based. In general terms: Formazan colour is commonly taken as a measure of viable cells.
NAD(P)H dehydrogenase [quinone] 1 (Mus musculus), sequence (Q64669 whole entry): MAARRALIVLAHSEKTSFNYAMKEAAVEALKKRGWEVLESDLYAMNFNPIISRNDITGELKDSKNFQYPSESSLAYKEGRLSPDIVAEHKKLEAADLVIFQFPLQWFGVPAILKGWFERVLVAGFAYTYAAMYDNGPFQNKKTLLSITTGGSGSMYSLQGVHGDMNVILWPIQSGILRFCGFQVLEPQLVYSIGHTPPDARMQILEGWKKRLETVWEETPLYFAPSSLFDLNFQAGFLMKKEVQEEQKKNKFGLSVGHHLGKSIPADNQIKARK
Test [4] has as its system MCF7. The test is described as follows: Antiproliferative activity against human MCF7 cells assessed as survival at 50 uM after 72 hrs by SRB assay relative to control. The conditions noted are these: MCF7, 72 h, read-out: Survival. Format: functional. The gist of the method:
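MCF7 cells (1 × 10^4 per well) were plated onto compound and kept at 37°C, 5% CO2 for 72 h. Cells were fixed in 10% TCA for 30 min and stained with 0.4% SRB in 1% acetic acid for 30 min. Bound dye was dissolved in 10 mM Tris (pH 10.0) and read at 515 nm. Survival is given as % of DMSO-treated controls, screened at 50 μM.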

Test [5] concerns the target NAD(P)H dehydrogenase [quinone] 1 (Mus musculus) (UniProt Q64669). The test is described as follows: Induction of quinone reductase 1 activity in mouse Hepa-1c1c7 cells at 50 uM by MTT assay relative to untreated control. In kind it is cell-based. The gist of the method: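 Hepa 1c1c7 murine hepatoma cells treated with compound at 50 μM. QR1 measured by NADPH-dependent, menadiol-mediated reduction of MTT to formazan. Protein measured by crystal violet staining of identical plates. Specific activity is nmol formazan per mg protein per min. Induction ratio is treated versus DMSO-treated control.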

The target of test [6] is T2, Nitric oxide synthase, inducible (Mus musculus) (UniProt P29477).
T2 sequence (whole entry): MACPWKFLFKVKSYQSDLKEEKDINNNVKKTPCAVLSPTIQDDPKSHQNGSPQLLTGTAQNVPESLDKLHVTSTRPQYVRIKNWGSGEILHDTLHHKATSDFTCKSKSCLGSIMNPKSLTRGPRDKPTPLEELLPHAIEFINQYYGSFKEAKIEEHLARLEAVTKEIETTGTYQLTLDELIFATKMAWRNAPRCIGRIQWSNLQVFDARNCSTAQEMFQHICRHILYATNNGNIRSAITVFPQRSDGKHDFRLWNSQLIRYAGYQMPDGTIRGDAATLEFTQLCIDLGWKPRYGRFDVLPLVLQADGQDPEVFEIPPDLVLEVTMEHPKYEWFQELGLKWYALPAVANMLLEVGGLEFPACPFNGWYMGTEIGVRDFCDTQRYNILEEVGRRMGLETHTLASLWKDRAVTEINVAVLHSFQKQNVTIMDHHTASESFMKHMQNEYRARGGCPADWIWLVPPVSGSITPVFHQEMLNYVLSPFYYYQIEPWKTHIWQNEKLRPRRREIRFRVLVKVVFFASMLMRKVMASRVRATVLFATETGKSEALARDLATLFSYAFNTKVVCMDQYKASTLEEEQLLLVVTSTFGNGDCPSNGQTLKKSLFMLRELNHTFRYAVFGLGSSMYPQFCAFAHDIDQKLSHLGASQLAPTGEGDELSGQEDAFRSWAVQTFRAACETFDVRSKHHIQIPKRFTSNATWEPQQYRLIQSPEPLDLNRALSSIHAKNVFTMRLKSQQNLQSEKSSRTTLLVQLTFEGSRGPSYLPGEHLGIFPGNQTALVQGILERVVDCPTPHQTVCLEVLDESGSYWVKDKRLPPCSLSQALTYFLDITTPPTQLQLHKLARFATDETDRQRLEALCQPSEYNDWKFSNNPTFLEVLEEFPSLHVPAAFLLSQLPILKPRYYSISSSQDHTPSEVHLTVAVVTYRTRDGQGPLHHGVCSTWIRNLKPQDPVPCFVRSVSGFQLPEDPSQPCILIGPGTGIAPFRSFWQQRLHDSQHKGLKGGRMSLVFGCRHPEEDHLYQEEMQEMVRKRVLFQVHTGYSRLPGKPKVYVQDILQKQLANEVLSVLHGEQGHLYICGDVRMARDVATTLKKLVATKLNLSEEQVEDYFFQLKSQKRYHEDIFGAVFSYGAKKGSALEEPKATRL
The test is described as follows: Inhibition of iNOS-mediated nitric oxide production in LPS-stimulated mouse RAW 264.7 cells assessed as cell survival at 50 uM pretreated 15 mins before LPS challenge measured after 20 hrs relative to control. Format: cell-based. The method, boiled down:
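RAW 264.7 cells were incubated at 37°C, 5% CO2 for 24 h. They were then exposed to compound for 15 min before LPS (1 μg/mL) was added for 20 h. Cytotoxicity was measured by SRB staining under the same conditions. Survival is expressed as % relative to vehicle-treated controls at 50 μM.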

Test [7] addresses T3, Nitric oxide synthase, inducible (Mus musculus, UniProt P29477).
T3 sequence (P29477 whole entry): T2 sequence (whole entry)
The test is described as follows: Inhibition of iNOS-mediated nitric oxide production in LPS-stimulated mouse RAW 264.7 cells pretreated 15 mins before LPS challenge measured after 20 hrs relative to control. Format: cell-based. The method, boiled down: (§1)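 RAW 264.7 cells cultured 24 h at 37°C, then given serially diluted compounds for 15 min before LPS (1 μg/mL) for 20 h. Nitrite in the medium measured with Griess reagent at 540 nm against a sodium nitrite standard curve. Cytotoxicity checked by SRB under the same conditions.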

Test [8] deals with HEK293. Description: Inhibition of TNF-alpha-induced NFkappaB activation in human HEK293 cells assessed as cell survival at 50 uM after 6 hrs by luciferase assay relative to control. In kind it is cell-based.
The target in test [9] is T1, Aromatase. Description: Inhibition of aromatase after 10 mins preincubation by plate reader relative to control.
Test [10] concerns the target T2, Nitric oxide synthase, inducible (Mus musculus). Description: Inhibition of iNOS-mediated nitric oxide production in LPS-stimulated mouse RAW 264.7 cells at 50 uM pretreated 15 mins before LPS challenge measured after 20 hrs relative to control. Format: cell-based. The gist of the method: as §1
In test [11] the test system is HEK293. The test is described as follows: Inhibition of TNF-alpha-induced NFkappaB activation in human HEK293 cells at 50 uM after 6 hrs by luciferase assay relative to control. In kind it is cell-based. The method, boiled down:
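Cells incubated 6 h with TNFα plus test compound, then luciferase activity measured. Results expressed as percent of TNFα-treated control. Screening concentration 50 μM.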

For the compound `COC(=O)[C@@H]1Cc2c([nH]c3ccccc23)CN1S(=O)(=O)c1ccc(C)cc1`, the figures for the IC50 in [1], in test [7] and in test [9] were 37 µM, 22.6 µM and 63.2 µM, respectively. Also, the inhibition at 50 µM in [2] stood at 41.7%. Further, the figures for the Survival in test [3], in [6] and in test [8] were 61%, 116% and 171%, respectively. The viability at 50 µM in test [4] came to 19%. Moreover, in test [5], the Ratio was 1.3. For the same compound, the inhibition in test [10] came out at 73.8%; in test [11] it was 6%.
